Data on ten molecules can be found in ChEMBL document CHEMBL3774342, “Indole Based Weapons to Fight Antibiotic Resistance: A Structure-Activity Relationship Study” (J Med Chem, 2016).

In brackets after ≈: the same amount, converted by molar mass. Activity calls are given as the source filed them. The calls are words filed in the database; no cut-off is given here.

The target in data set [1] is T1, Quinolone resistance protein NorA (Staphylococcus aureus, UniProt P0A0J7).
T1 sequence (P0A0J7 whole entry): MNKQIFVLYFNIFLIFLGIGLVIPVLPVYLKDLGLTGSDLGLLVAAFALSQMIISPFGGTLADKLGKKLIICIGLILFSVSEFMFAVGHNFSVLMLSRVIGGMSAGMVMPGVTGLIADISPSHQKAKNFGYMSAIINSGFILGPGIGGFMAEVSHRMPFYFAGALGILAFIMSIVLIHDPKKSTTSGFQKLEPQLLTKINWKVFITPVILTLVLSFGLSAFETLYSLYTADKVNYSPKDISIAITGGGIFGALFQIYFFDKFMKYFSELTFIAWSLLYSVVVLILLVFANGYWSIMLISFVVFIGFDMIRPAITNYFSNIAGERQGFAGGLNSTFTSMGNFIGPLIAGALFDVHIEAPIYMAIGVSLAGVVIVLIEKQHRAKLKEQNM
The experiment in a line: Inhibition of NorA efflux pump in Staphylococcus aureus 1199B assessed as reduction in EtBr efflux incubated for 20 mins measured for 5 mins by real-time fluorometric analysis. A digest of the protocol: (§1)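 SA-1199B (norA-overexpressing) grown overnight in cation-supplemented Mueller-Hinton broth, diluted 25-fold and grown at 35 °C to OD600 0.7–0.8. Loaded with EtBr 25 µM plus CCCP 100 µM (final), then resuspended in fresh broth. Fluorescence read at ex 485/em 645 nm for 5 min, ± compound. Efflux inhibition in % relative to untreated cells; screened at 50 µM. IC50 from concentration series; triplicate, two technical replicates each.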

The nature of data set [2]: Solubility of the compound in D2O solution at 25 degC by 1H NMR analysis. In kind it is physicochemical. An outline of the steps: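 1H NMR in D2O at 25 °C with TSP internal standard, following a literature procedure.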
For data set [3], the target named is T2, Quinolone resistance protein NorA (Staphylococcus aureus) (UniProt P0A0J7).
T2 sequence (whole entry): T1 sequence (P0A0J7 whole entry)
The experiment in a line: Inhibition of NorA efflux pump in Staphylococcus aureus 1199 assessed as potentiation of ciprofloxacin-mediated antibacterial activity.

A short description of data set [4]: Metabolic stability in human liver microsomes assessed as compound remaining after at 10 uM preincubated for 5 mins followed by NADPH addition measured after 30 mins by HPLC-MS/MS analysis. In kind it is ADME. The note with it: read-out: Stability. An outline of the steps: (§2)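 Human liver microsomes at 0.5 mg protein/ml in 100 mM potassium phosphate pH 7.4. Substrate at 10 µM final, pre-incubated 5 min at 37 °C with shaking, then started with 1 mM NADPH. Quenched at 0 and 30 min with cold acetonitrile containing labetalol internal standard. Spun 12000 g, 5 min, 4 °C; supernatant analysed by UHPLC C18 HPLC-MS/MS.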

Data set [5] relates to Staphylococcus aureus. Description: Inhibition of NorA efflux pump A116E GrlA mutant in Staphylococcus aureus 1199B assessed as potentiation of ciprofloxacin-mediated antibacterial activity at 3.13 ug/ml relative to control.
The subject of data set [6] is Liver microsome. Description: Drug metabolism in human liver microsomes assessed as 1-benzyl-2-methyl-5-(3-(piperazin-1-yl)propoxy)-1H-indole-3-carboxylic acid formation at 10 uM preincubated for 5 mins followed by NADPH addition measured after 30 mins by HPLC-MS/MS analysis. The class given is ADME. The note with it: 0.5 h. An outline of the steps:
as §2
For orientation: Liver microsomes are a subcellular fraction often used to study metabolism.

Data set [7] has as its target T2, Quinolone resistance protein NorA (Staphylococcus aureus). The experiment in a line: Inhibition of NorA efflux pump in Staphylococcus aureus 1199B assessed as reduction in EtBr efflux at 50 uM incubated for 20 mins measured for 5 mins by real-time fluorometric analysis. A digest of the protocol:
as §1

Data set [8] deals with Staphylococcus aureus. Description: Antimicrobial activity against Staphylococcus aureus 1199B by microdilution method. In kind it is functional. An outline of the steps:
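MIC by broth microdilution following CLSI guidelines against S. aureus SA-1199B, a strain that overexpresses norA. Run on compounds giving at least 80% EtBr efflux inhibition and on selected weaker ones.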

Data set [9] has as its system Liver microsome. Description: Drug metabolism in human liver microsomes assessed as ethyl 2-methyl-5-(3-(piperazin-1-yl)propoxy)-1H-indole-3-carboxylate formation at 10 uM preincubated for 5 mins followed by NADPH addition measured after 30 mins by HPLC-MS/MS analysis. In kind it is ADME. The note with it: 0.5 h. An outline of the steps: as §2
In data set [10] the test system is Liver microsome. Description: Drug metabolism in human liver microsomes assessed as 1-Benzyl-2-methyl-5-(3-(piperidin-1-yl)propoxy)-1H-indole-3-carboxylic acid formation at 10 uM preincubated for 5 mins followed by NADPH addition measured after 30 mins by HPLC-MS/MS analysis. In kind it is ADME. The note with it: 0.5 h. A digest of the protocol:
as §2

The subject of data set [11] is Liver microsome. The experiment in a line: Drug metabolism in human liver microsomes assessed as ethyl 2-Methyl-5-(3-(piperidin-1-yl)propoxy)-1H-indole-3-carboxylate formation at 10 uM preincubated for 5 mins followed by NADPH addition measured after 30 mins by HPLC-MS/MS analysis. The note with it: 0.5 h. In kind it is ADME. An outline of the steps:
as §2

The test system of data set [12] is Liver microsome. The experiment in a line: Drug level in human liver microsomes treated with Ethyl 1-Benzyl-2-methyl-5-(2-(piperazin-1-yl)ethoxy)-1H-indole-3-carboxylate at 10 uM preincubated for 5 mins followed by NADPH addition measured after 30 mins by HPLC-MS/MS analysis. In kind it is ADME. The note with it: 0.5 h. A digest of the protocol: as §2
Data set [13] has as its system Liver microsome. Description: Drug metabolism in human liver microsomes assessed as ethyl 1-(2-hydroxybenzyl)-2-methyl-5-(3-(piperidin-1-yl)propoxy)-1H-indole-3-carboxylate formation at 10 uM preincubated for 5 mins followed by NADPH addition measured after 30 mins by HPLC-MS/MS analysis. In kind it is ADME. The note with it: 0.5 h. A digest of the protocol:
as §2

Data set [14] has as its system Liver microsome. Description: Drug metabolism in human liver microsomes assessed as N-dealkylated M-90 formation at 10 uM preincubated for 5 mins followed by NADPH addition measured after 30 mins by HPLC-MS/MS analysis. In kind it is ADME. The note with it: 0.5 h. A digest of the protocol:
as §2

Data set [15] deals with Liver microsome. Description: Drug metabolism in human liver microsomes assessed as N-dealkylated M-68 formation at 10 uM preincubated for 5 mins followed by NADPH addition measured after 30 mins by HPLC-MS/MS analysis. The class given is ADME. The note with it: 0.5 h. An outline of the steps:
as §2

In data set [16] the target is T2, Quinolone resistance protein NorA (Staphylococcus aureus). Description: Inhibition of NorA efflux pump in Staphylococcus aureus assessed as potentiation of ciprofloxacin-mediated antibacterial activity at 1.5 ug/ml relative to control.
Data set [17] concerns Liver microsome. Description: Drug level in human liver microsomes treated with Ethyl 1-benzyl-2-methyl-5-(3-(piperidin-1-yl)propoxy)-1H-indole-3-carboxylate at 10 uM preincubated for 5 mins followed by NADPH addition measured after 30 mins by HPLC-MS/MS analysis. The note with it: 0.5 h. In kind it is ADME. An outline of the steps:
as §2

Data set [18] relates to Liver microsome. The experiment in a line: Drug level in human liver microsomes treated with Ethyl 1-(2-Methoxybenzyl)-2-methyl-5-(3-(piperidin-1-yl)-propoxy)-1H-indole-3-carboxylate at 10 uM preincubated for 5 mins followed by NADPH addition measured after 30 mins by HPLC-MS/MS analysis. The class given is ADME. The note with it: 0.5 h. An outline of the steps: as §2
Data set [19] concerns Liver microsome. Description: Drug metabolism in human liver microsomes assessed as 5-(3-aminopropoxy)-1-benzyl-2-methyl-1H-indole-3-carboxylic acid formation at 10 uM preincubated for 5 mins followed by NADPH addition measured after 30 mins by HPLC-MS/MS analysis. The class given is ADME. The note with it: 0.5 h. A digest of the protocol:
as §2

Data set [20] relates to Liver microsome. The experiment in a line: Drug metabolism in human liver microsomes assessed as ethyl 5-(3-aminopropoxy)-2-methyl-1H-indole-3-carboxylate formation at 10 uM preincubated for 5 mins followed by NADPH addition measured after 30 mins by HPLC-MS/MS analysis. In kind it is ADME. The note with it: 0.5 h. A digest of the protocol: as §2
The subject of data set [21] is Liver microsome. The experiment in a line: Drug metabolism in human liver microsomes assessed as 1-benzyl-2-methyl-5-(2-(piperazin-1-yl)ethoxy)-1H-indole-3-carboxylic acid formation at 10 uM preincubated for 5 mins followed by NADPH addition measured after 30 mins by HPLC-MS/MS analysis. In kind it is ADME. The note with it: 0.5 h. An outline of the steps:
as §2

Data set [22] deals with Liver microsome. Description: Drug metabolism in human liver microsomes assessed as ethyl 2-methyl-5-(2-(piperazin-1-yl)ethoxy)-1H-indole-3-carboxylate formation at 10 uM preincubated for 5 mins followed by NADPH addition measured after 30 mins by HPLC-MS/MS analysis. In kind it is ADME. The note with it: 0.5 h. A digest of the protocol:
as §2

For orientation: IC50 means the concentration that gives 50% inhibition. A word on the solubility: it is how much of the substance goes into solution per volume. Lower therefore signals a poorly soluble substance. As usually defined, the inhibition is how much of the control response was suppressed. Usually MIC stands for the lowest concentration found to suppress growth. Read a high MIC as weaker potency. As for `CCOC(=O)c1c(C)n(Cc2ccccc2)c2ccc(OCCCN3CCNCC3)cc12`, the IC50 in data set [1] amounted to 12.5 µM. In data set [2], the solubility came to 20 µM (≈ 8.71 µg/mL). Further, in data set [3], the inhibition result is “inactive”. Moreover, the remaining at 0.5 h, 10 µM in data set [4] was determined as 82%. In the data set with Staphylococcus aureus [5], the fold change (FC) turned out to be 4. Moreover, the Drug metabolism entry in the data set on Liver microsome [6] and with Liver microsome [9] was “metabolite_detected” in each case. Also, the inhibition in [7] amounted to 100%. The same molecule gave a minimum inhibitory concentration (MIC) against Staphylococcus aureus [8] of 100 µg/mL (≈ 230 µM).

Turning to `CCOC(=O)c1c(C)n(Cc2ccccc2)c2ccc(OCCCN3CCCCC3)cc12`, the Drug metabolism entry in the data set on Liver microsome [10] and in the data set with Liver microsome [11] was “metabolite_detected” in each case. The IC50 in [1] is 6 µM. Besides, the solubility in [2] stood at 23 µM (≈ 10 µg/mL). Besides, the remaining at 0.5 h, 10 µM in data set [4] is 76%. The inhibition in data set [7] turned out to be 98.5%. Besides, the minimum inhibitory concentration (MIC) with Staphylococcus aureus [8] was above 100 µg/mL.

In the case of `Cc1c(C(=O)O)c2cc(OCCN3CCNCC3)ccc2n1Cc1ccccc1`, the Drug metabolism result in the data set with Liver microsome [12] is “metabolite_detected”.

For the molecule `CCOC(=O)c1c(C)n(Cc2ccccc2OC)c2ccc(OCCCN3CCCCC3)cc12`, the Drug metabolism entry in the data set on Liver microsome [11] and with Liver microsome [13] was “metabolite_detected” each time. In data set [1], the 50% inhibitory concentration (IC50) amounted to 5 µM. The molecule also yielded a solubility in [2] of 25 µM (≈ 11.6 µg/mL). For the same molecule, the remaining at 0.5 h, 10 µM in data set [4] stood at 66%. In addition, the inhibition in data set [7] came out at 87.9%. Moreover, in the data set on Staphylococcus aureus [8], the MIC is above 100 µg/mL.

For the molecule `CCOC(=O)c1c(C)[nH]c2ccc(OCCN3CCNCC3)cc12`, in the data set on Liver microsome [12], the Drug metabolism entry was “metabolite_detected”.

`CCOC(=O)c1c(C)n(Cc2ccccc2)c2ccc(OCC(F)CN3CCCCC3)cc12` (centres undefined): the Drug metabolism result with Liver microsome [14] and in the data set on Liver microsome [15] was “metabolite_detected” each time. Also, the IC50 in [1] was 5.1 µM. Further, in [2], the solubility worked out at 20 µM (≈ 9.05 µg/mL). For the same molecule, the remaining at 0.5 h, 10 µM in data set [4] was found to be 52%. For the same molecule, the inhibition in [7] is 96.7%. The molecule also gave a minimum inhibitory concentration (MIC) in the data set with Staphylococcus aureus [8] above 100 µg/mL.

Turning to `O=[N+]([O-])c1ccc2[nH]c(-c3ccccc3)cc2c1`, in data set [16], the fold change (FC) is 4.

Regarding `CCOC(=O)c1c(C)[nH]c2ccc(OCCCN3CCCCC3)cc12`, the inhibition in [7] is 34.2%. The Drug metabolism result with Liver microsome [17] and in the data set with Liver microsome [18] was “metabolite_detected” in each case.

Take `CCOC(=O)c1c(C)n(Cc2ccccc2)c2ccc(OCCCN)cc12`: the Drug metabolism result in the data set with Liver microsome [19] and with Liver microsome [20] was “metabolite_detected” each time. For the same molecule, the IC50 in data set [1] came to 12.5 µM. This molecule came in with a solubility in data set [2] of 17 µM (≈ 6.23 µg/mL). The inhibition entry in [3] is “inactive”. The remaining at 0.5 h, 10 µM in [4] is 87%. The fold change (FC) in the data set on Staphylococcus aureus [5] worked out at 4. For the same molecule, the inhibition in [7] came out at 100%. This molecule showed a minimum inhibitory concentration (MIC) with Staphylococcus aureus [8] above 100 µg/mL.

In the case of `CCOC(=O)c1c(C)n(Cc2ccccc2)c2ccc(OCCN3CCNCC3)cc12`, the IC50 in data set [1] is 15.5 µM. For the same molecule, the concentration in solution in data set [2] (solubility) came to 190 µM (≈ 80.1 µg/mL). In addition, the Drug metabolism entry in the data set with Liver microsome [21] and in the data set on Liver microsome [22] was “metabolite_detected” each time. Besides, the inhibition entry in [3] is “inactive”. For the same molecule, the remaining at 0.5 h, 10 µM in [4] came to 72%. In addition, the fold change (FC) in the data set with Staphylococcus aureus [5] was 4. Further, in [7], the inhibition worked out at 99.2%. In addition, in the data set with Staphylococcus aureus [8], the MIC is above 100 µg/mL.
